Data on two compounds can be found in ChEMBL document CHEMBL1122702, “Radiohalogen-labeled imaging agents. 3. Compounds for measurement of brain blood flow by emission tomography” (J Med Chem, 1984).

The first data set is filed under the species Rattus norvegicus. The data set can be described thus: Ratio of distribution of the [131I]-labeled compound at 5 min in rat liver over uptake in blood. The format is ADME, organism-based. Conditions: other tissue. The method, boiled down:
(§1)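 Male Sprague-Dawley rats (200–300 g, fed ad libitum), ether-anesthetized, got a tail-vein bolus of 0.2 mL saline containing 10–20 μCi 131I compound and were decapitated at the stated time. Organs were weighed and gamma-counted against a serially diluted external standard. Organ/blood ratio was calculated from % dose per gram of organ. Animal numbers per time point were 1–4.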
On to `COc1cc(CC(C)NCc2ccccc2)c(OC)cc1I` (stereo not drawn), for which the Ratio amounted to 6.

As for `COc1cc(CC(C)NC(C)C)c(OC)cc1I` (stereo not drawn), the Ratio amounted to 4.4.

For another data set, the species on record is Rattus norvegicus. The data set can be described thus: The distribution of the 131 I-labeled compound at 5 min was evaluated in rat heart as Percent of injected dose per gram in the organ. The format is ADME, organism-based. The note with it: in vivo. The method, boiled down: (§2)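 Male Sprague-Dawley rats (200–300 g, free access to food and water), lightly ether-anesthetized and restrained, received a 0.2 mL saline tail-vein bolus of 10–20 μCi 131I-labeled compound. They were decapitated at the stated time, and organs were excised, weighed and gamma-counted. Percent injected dose was determined against a calibrated external standard made by serial dilution of the injectate. n = 1–4 rats.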
Compound `COc1cc(CC(C)NCc2ccccc2)c(OC)cc1I` (stereo not drawn) gave a Dose of 1.1%.

As to `COc1cc(CC(C)NC(C)C)c(OC)cc1I` (stereo not drawn), the Dose was determined as 1.2%.

A further data set is filed under the species Rattus norvegicus. In words: The distribution of the 131 I-labeled compound at 30 min was evaluated in rat brain as Percent of injected dose in the total organ. It is filed as ADME, organism-based. Conditions: in vivo, 0.5 h. The method, boiled down: as §2
The compound `COc1cc(CC(C)NCc2ccccc2)c(OC)cc1I` (stereo not drawn) came in with a Dose of 0.9%.

`COc1cc(CC(C)NC(C)C)c(OC)cc1I` (stereo not drawn) yielded a Dose of 0.52%.

The species named for another data set is Rattus norvegicus. In words: The distribution of the 131 I-labeled compound at 5 min was evaluated in rat liver as Percent of injected dose per gram in the organ. The format is ADME, organism-based. Conditions: in vivo. The essentials: as §2
Consider `COc1cc(CC(C)NCc2ccccc2)c(OC)cc1I` (stereo not drawn), for which the Dose was 0.72%.

`COc1cc(CC(C)NC(C)C)c(OC)cc1I` (stereo not drawn) yielded a Dose of 1.1%.

Another data set is filed under the species Rattus norvegicus. The data set can be described thus: Ratio of distribution of the [131I]-labeled compound at 30 min in rat brain over uptake in blood. The format is ADME, organism-based. Conditions: 0.5 h. The method, boiled down: as §1
Consider `COc1cc(CC(C)NCc2ccccc2)c(OC)cc1I` (stereo not drawn), for which the Ratio is 2.5.

Consider `COc1cc(CC(C)NC(C)C)c(OC)cc1I` (stereo not drawn), for which the Ratio was found to be 1.3.

For the next data set, the species on record is Rattus norvegicus. The data set can be described thus: The distribution of the 131 I-labeled compound at 5 min was evaluated in rat brain as Percent of injected dose in the total organ. It is filed as ADME, organism-based. Conditions: in vivo. The essentials:
as §2
In the case of `COc1cc(CC(C)NCc2ccccc2)c(OC)cc1I` (stereo not drawn), the Dose is 1.1%.

Turning to `COc1cc(CC(C)NC(C)C)c(OC)cc1I` (stereo not drawn), the Dose turned out to be 1.2%.

The species named for another data set is Rattus norvegicus. The data set can be described thus: The distribution of the 131 I-labeled compound at 5 min was evaluated in rat heart as Percent of injected dose in the total organ. The format is ADME, organism-based. Conditions: in vivo. The essentials:
as §2
With `COc1cc(CC(C)NCc2ccccc2)c(OC)cc1I` (stereo not drawn), the Dose turned out to be 0.77%.

Regarding `COc1cc(CC(C)NC(C)C)c(OC)cc1I` (stereo not drawn), the Dose was 0.79%.

The species entered for the next data set is Rattus norvegicus. In words: Ratio of distribution of the [131I]-labeled compound at 30 min in rat lung over uptake in blood. It is filed as ADME, organism-based. Conditions: other tissue, 0.5 h. The method, boiled down: as §1
Take `COc1cc(CC(C)NCc2ccccc2)c(OC)cc1I` (stereo not drawn): the Ratio was determined as 25.

As to `COc1cc(CC(C)NC(C)C)c(OC)cc1I` (stereo not drawn), the Ratio came out at 12.

The species named for another data set is Rattus norvegicus. The data set can be described thus: Ratio of distribution of the [131I]-labeled compound at 5 min in rat brain over uptake in blood. It is filed as ADME, organism-based.
Conditions: not given
The method, boiled down:
as §1
With `COc1cc(CC(C)NCc2ccccc2)c(OC)cc1I` (stereo not drawn), the Ratio turned out to be 5.3.

As to `COc1cc(CC(C)NC(C)C)c(OC)cc1I` (stereo not drawn), the Ratio worked out at 2.6.

For another data set, the species on record is Rattus norvegicus. The data set can be described thus: The distribution of the 131 I-labeled compound at 5 min was evaluated in rat liver as Percent of injected dose in the total organ. The format is ADME, organism-based. The note with it: in vivo. The method, boiled down:
as §2
With `COc1cc(CC(C)NCc2ccccc2)c(OC)cc1I` (stereo not drawn), the Dose is recorded as 4%.

On to `COc1cc(CC(C)NC(C)C)c(OC)cc1I` (stereo not drawn), for which the Dose was 7.2%.

Another data set is filed under the species Rattus norvegicus. In words: The distribution of the 131 I-labeled compound at 30 min was evaluated in rat lung as Percent of injected dose per gram in the organ. The format is ADME, organism-based. Conditions: in vivo, 0.5 h. The method, boiled down: as §2
As for `COc1cc(CC(C)NCc2ccccc2)c(OC)cc1I` (stereo not drawn), the Dose is reported as 5%.

In turn, `COc1cc(CC(C)NC(C)C)c(OC)cc1I` (stereo not drawn) returned a Dose of 2.8%.

The species entered for the next data set is Rattus norvegicus. The data set can be described thus: The distribution of the 131 I-labeled compound at 30 min was evaluated in rat heart as Percent of injected dose per gram in the organ. It is filed as ADME, organism-based. Conditions: in vivo, 0.5 h. The essentials: as §2
As for `COc1cc(CC(C)NCc2ccccc2)c(OC)cc1I` (stereo not drawn), the Dose stood at 0.5%.

As for `COc1cc(CC(C)NC(C)C)c(OC)cc1I` (stereo not drawn), the Dose worked out at 0.44%.

The species entered for the next data set is Rattus norvegicus. The data set can be described thus: The distribution of the 131 I-labeled compound at 5 min was evaluated in rat brain as Percent of injected dose per gram in the organ. Conditions: in vivo. The format is ADME, organism-based. The method, boiled down: as §2
The compound `COc1cc(CC(C)NCc2ccccc2)c(OC)cc1I` (stereo not drawn) had a Dose of 0.64%.

`COc1cc(CC(C)NC(C)C)c(OC)cc1I` (stereo not drawn) yielded a Dose of 0.66%.

The species named for another data set is Rattus norvegicus. In words: The distribution of the 131 I-labeled compound at 5 min was evaluated in rat lung as Percent of injected dose per gram in the organ. The format is ADME, organism-based. The note with it: in vivo. The essentials:
as §2
`COc1cc(CC(C)NCc2ccccc2)c(OC)cc1I` (stereo not drawn) displayed a Dose of 8.3%.

Regarding `COc1cc(CC(C)NC(C)C)c(OC)cc1I` (stereo not drawn), the Dose turned out to be 7.7%.

Another data set is filed under the species Rattus norvegicus. In words: The distribution of the 131 I-labeled compound at 5 min was evaluated in rat blood as Percent of injected dose per gram in the organ. The note with it: in vivo. It is filed as ADME, organism-based. The essentials:
as §2
For the compound `COc1cc(CC(C)NCc2ccccc2)c(OC)cc1I` (stereo not drawn), the Dose is 0.12%.

As for `COc1cc(CC(C)NC(C)C)c(OC)cc1I` (stereo not drawn), the Dose is reported as 0.25%.

For a further data set, the species on record is Rattus norvegicus. The data set can be described thus: The distribution of the 131 I-labeled compound at 30 min was evaluated in rat liver as Percent of injected dose per gram in the organ. It is filed as ADME, organism-based. The note with it: in vivo, 0.5 h. The essentials: as §2
`COc1cc(CC(C)NCc2ccccc2)c(OC)cc1I` (stereo not drawn): the Dose worked out at 0.95%.

In turn, `COc1cc(CC(C)NC(C)C)c(OC)cc1I` (stereo not drawn) had a Dose of 1.2%.

A further data set is filed under the species Rattus norvegicus. In words: The distribution of the 131 I-labeled compound at 30 min was evaluated in rat liver as Percent of injected dose in the total organ. It is filed as ADME, organism-based. The note with it: in vivo, 0.5 h. The method, boiled down: as §2
`COc1cc(CC(C)NCc2ccccc2)c(OC)cc1I` (stereo not drawn) displayed a Dose of 5.4%.

The compound `COc1cc(CC(C)NC(C)C)c(OC)cc1I` (stereo not drawn) had a Dose of 6%.

Another data set is filed under the species Rattus norvegicus. In words: Ratio of distribution of the [131I]-labeled compound at 5 min in rat heart over uptake in blood. It is filed as ADME, organism-based. Conditions: other tissue. The method, boiled down: as §1
As for `COc1cc(CC(C)NCc2ccccc2)c(OC)cc1I` (stereo not drawn), the Ratio was 9.2.

As for `COc1cc(CC(C)NC(C)C)c(OC)cc1I` (stereo not drawn), the Ratio is reported as 4.8.

The species entered for another data set is Rattus norvegicus. The data set can be described thus: Ratio of distribution of the [131I]-labeled compound at 30 min in rat liver over uptake in blood. It is filed as ADME, organism-based. The note with it: other tissue, 0.5 h. The essentials:
as §1
On to `COc1cc(CC(C)NCc2ccccc2)c(OC)cc1I` (stereo not drawn), for which the Ratio was 4.7.

`COc1cc(CC(C)NC(C)C)c(OC)cc1I` (stereo not drawn): the Ratio is 5.2.

The species named for a further data set is Rattus norvegicus. The data set can be described thus: Ratio of distribution of the [131I]-labeled compound at 30 min in rat heart over uptake in blood. The format is ADME, organism-based. Conditions: other tissue, 0.5 h. The method, boiled down: as §1
As for `COc1cc(CC(C)NCc2ccccc2)c(OC)cc1I` (stereo not drawn), the Ratio is 2.5.

As for `COc1cc(CC(C)NC(C)C)c(OC)cc1I` (stereo not drawn), the Ratio was determined as 1.9.

For a further data set, the species on record is Rattus norvegicus. In words: Ratio of distribution of the [131I]-labeled compound at 5 min in rat lung over uptake in blood. It is filed as ADME, organism-based. The note with it: other tissue. The method, boiled down: as §1
Consider `COc1cc(CC(C)NCc2ccccc2)c(OC)cc1I` (stereo not drawn), for which the Ratio worked out at 69.

As for `COc1cc(CC(C)NC(C)C)c(OC)cc1I` (stereo not drawn), the Ratio was found to be 31.

The species entered for another data set is Rattus norvegicus. In words: The distribution of the 131 I-labeled compound at 30 min was evaluated in rat blood as Percent of injected dose per gram in the organ. It is filed as ADME, organism-based. Conditions: in vivo, 0.5 h. The method, boiled down: as §2
`COc1cc(CC(C)NCc2ccccc2)c(OC)cc1I` (stereo not drawn) registered a Dose of 0.2%.

As to `COc1cc(CC(C)NC(C)C)c(OC)cc1I` (stereo not drawn), the Dose was 0.23%.

The species entered for another data set is Rattus norvegicus. In words: The distribution of the 131 I-labeled compound at 30 min was evaluated in rat brain as Percent of injected dose per gram in the organ. The format is ADME, organism-based. Conditions: in vivo, 0.5 h. The essentials:
as §2
Compound `COc1cc(CC(C)NCc2ccccc2)c(OC)cc1I` (stereo not drawn) gave a Dose of 0.5%.

`COc1cc(CC(C)NC(C)C)c(OC)cc1I` (stereo not drawn) yielded a Dose of 0.3%.

The next data set is filed under the species Rattus norvegicus. The data set can be described thus: The distribution of the 131 I-labeled compound at 30 min was evaluated in rat heart as Percent of injected dose in the total organ. It is filed as ADME, organism-based. The note with it: in vivo, 0.5 h. The method, boiled down: as §2
In turn, `COc1cc(CC(C)NCc2ccccc2)c(OC)cc1I` (stereo not drawn) showed a Dose of 0.34%.

For the compound `COc1cc(CC(C)NC(C)C)c(OC)cc1I` (stereo not drawn), the Dose stood at 0.29%.
